Experimental data as given in ChEMBL document CHEMBL3243962, “Antileukemic activity of derivatives of 1,2-dimethyl-3,4-bis(hydroxymethyl)-5-phenylpyrrole bis(N-methylcarbamate)” (J Med Chem, 1979).
Calls of active or inactive are those of the source.

tested on: Staphylococcus epidermidis; assay: Antimicrobial activity against Staphylococcus epidermidis ATCC 12228 at 1 mg after 24 hrs by disk sensitivity assay; type: functional, organism-based; conditions: not given
Outline: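 Bacteria grown 24 h in trypticase soy broth; 1 mL used to seed a lawn on trypticase soy agar. Sterile 6 mm paper disks carrying 1 mg test compound placed on agar, incubated 24 h at 37 °C, then zone of inhibition around each disk measured.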

Structure (SMILES) | Activity
CNC(=O)OCc1c(COC(=O)NC)c(-c2ccc(Cl)c(Cl)c2)n(C)c1C | Active

tested on: Mus musculus; assay: Toxicity in mouse P388 cells allografted CD2F1 mouse assessed as body weight loss at 100 mg/kg, ip of total 9 doses starting 24 hrs post tumor inoculation measured on day 5 of inoculation relative to control; type: organism-based; design: dose 100 mg/kg, route intraperitoneal; conditions: in vivo
Outline: (§1)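 Male CD2F1 mice inoculated ip with 6×10^6 P388 leukemia cells. Compounds given ip as distilled water–Tween 80 suspension, nine daily doses starting 24 h after inoculation; six mice per dose group. Treated-minus-control body-weight change (T − C) and toxicity-day survivors recorded on day 5 (4 days after first dose).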

Structure (SMILES) | Activity
CNC(=O)OCc1c(COC(=O)NC)c(-c2ccc(C)cc2)n(C)c1C | 1.8 g
CNC(=O)OCc1c(COC(=O)NC)c(-c2ccc(Cl)cc2)n(C)c1C | 7.5 g
CNC(=O)OCc1c(COC(=O)NC)c(-c2ccccc2)n(C)c1C | 6 g
CNC(=O)OCc1c(COC(=O)NC)c(-c2ccc(N)cc2)n(C)c1C | 3.5 g
CNC(=O)OCc1c(COC(=O)NC)c(-c2ccc(Cl)c(Cl)c2)n(C)c1C | 5.9 g

tested on: Mus musculus; assay: Toxicity in mouse P388 cells allografted CD2F1 mouse assessed as body weight loss at 50 mg/kg, ip of total 9 doses starting 24 hrs post tumor inoculation measured on day 5 of inoculation relative to control; type: organism-based; design: dose 50 mg/kg, route intraperitoneal; conditions: in vivo; outline: as §1

Structure (SMILES) | Activity
CNC(=O)OCc1c(COC(=O)NC)c(-c2ccc(C)cc2)n(C)c1C | 4.5 g
CNC(=O)OCc1c(COC(=O)NC)c(-c2ccc(Cl)cc2)n(C)c1C | 5.7 g
CNC(=O)OCc1c(COC(=O)NC)c(-c2ccccc2)n(C)c1C | 4.6 g
CNC(=O)OCc1c(COC(=O)NC)c(-c2ccc(N)cc2)n(C)c1C | 2.5 g
CNC(=O)OCc1c(COC(=O)NC)c(-c2ccc(Cl)c(Cl)c2)n(C)c1C | 3.2 g

tested on: Mus musculus; assay: Toxicity in mouse P388 cells allografted CD2F1 mouse assessed as body weight loss at 25 mg/kg, ip of total 9 doses starting 24 hrs post tumor inoculation measured on day 5 of inoculation relative to control; type: organism-based; design: dose 25 mg/kg, route intraperitoneal; conditions: in vivo; outline: as §1

Structure (SMILES) | Activity
CNC(=O)OCc1c(COC(=O)NC)c(-c2ccc(C)cc2)n(C)c1C | 3.4 g
CNC(=O)OCc1c(COC(=O)NC)c(-c2ccc(Cl)cc2)n(C)c1C | 4.4 g
CNC(=O)OCc1c(COC(=O)NC)c(-c2ccccc2)n(C)c1C | 3.9 g
CNC(=O)OCc1c(COC(=O)NC)c(-c2ccc(N)cc2)n(C)c1C | 0.4 g
CNC(=O)OCc1c(COC(=O)NC)c(-c2ccc(Cl)c(Cl)c2)n(C)c1C | 2.4 g

tested on: Mus musculus; assay: Toxicity in mouse P388 cells allografted CD2F1 mouse assessed as body weight loss at 12.5 mg/kg, ip of total 9 doses starting 24 hrs post tumor inoculation measured on day 5 of inoculation relative to control; type: organism-based; design: dose 12.5 mg/kg, route intraperitoneal; conditions: in vivo; outline: as §1

Structure (SMILES) | Activity
CNC(=O)OCc1c(COC(=O)NC)c(-c2ccc(C)cc2)n(C)c1C | 3.2 g
CNC(=O)OCc1c(COC(=O)NC)c(-c2ccc(Cl)cc2)n(C)c1C | 3.2 g
CNC(=O)OCc1c(COC(=O)NC)c(-c2ccccc2)n(C)c1C | 3.3 g
CNC(=O)OCc1c(COC(=O)NC)c(-c2ccc(N)cc2)n(C)c1C | 0.1 g
CNC(=O)OCc1c(COC(=O)NC)c(-c2ccc(Cl)c(Cl)c2)n(C)c1C | 1.7 g

tested on: Mus musculus; assay: Toxicity in mouse P388 cells allografted CD2F1 mouse assessed as body weight loss at 6.25 mg/kg, ip of total 9 doses starting 24 hrs post tumor inoculation measured on day 5 of inoculation relative to control; type: organism-based; design: dose 6.25 mg/kg, route intraperitoneal; conditions: in vivo; outline: as §1

Structure (SMILES) | Activity
CNC(=O)OCc1c(COC(=O)NC)c(-c2ccc(C)cc2)n(C)c1C | 1.4 g
CNC(=O)OCc1c(COC(=O)NC)c(-c2ccc(Cl)cc2)n(C)c1C | 3.4 g
CNC(=O)OCc1c(COC(=O)NC)c(-c2ccccc2)n(C)c1C | 2.5 g
CNC(=O)OCc1c(COC(=O)NC)c(-c2ccc(N)cc2)n(C)c1C | 0.7 g
CNC(=O)OCc1c(COC(=O)NC)c(-c2ccc(Cl)c(Cl)c2)n(C)c1C | 1.7 g

tested on: Mus musculus; assay: Toxicity in mouse P388 cells allografted CD2F1 mouse assessed as mouse survival at 100 mg/kg, ip of total 9 doses starting 24 hrs post tumor inoculation measured on day 5 of inoculation relative to control; type: organism-based; design: dose 100 mg/kg, route intraperitoneal; conditions: in vivo
Outline: (§2)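 Male CD2F1 mice bearing ip P388 leukemia (6×10^6 cells) were dosed ip with nine daily doses in distilled water–Tween 80 suspension, starting 24 h after inoculation. Survivors per group of 6 were counted on day 5, i.e. 4 days after the first dose. Body-weight change of treated minus control mice was also recorded.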

Structure (SMILES) | Activity
CNC(=O)OCc1c(COC(=O)NC)c(-c2ccc(C)cc2)n(C)c1C | Toxic

tested on: Mus musculus; assay: Toxicity in mouse P388 cells allografted CD2F1 mouse assessed as mouse survival at 50 mg/kg, ip of total 9 doses starting 24 hrs post tumor inoculation measured on day 5 of inoculation relative to control; type: organism-based; design: dose 50 mg/kg, route intraperitoneal; conditions: in vivo; outline: as §2

Structure (SMILES) | Activity
CNC(=O)OCc1c(COC(=O)NC)c(-c2ccc(Cl)cc2)n(C)c1C | Non-toxic
CNC(=O)OCc1c(COC(=O)NC)c(-c2ccccc2)n(C)c1C | Non-toxic
CNC(=O)OCc1c(COC(=O)NC)c(-c2ccc(N)cc2)n(C)c1C | Non-toxic
CNC(=O)OCc1c(COC(=O)NC)c(-c2ccc(Cl)c(Cl)c2)n(C)c1C | Non-toxic

tested on: Mus musculus; assay: Toxicity in mouse P388 cells allografted CD2F1 mouse assessed as mouse survival at 25 mg/kg, ip of total 9 doses starting 24 hrs post tumor inoculation measured on day 5 of inoculation relative to control; type: organism-based; design: dose 25 mg/kg, route intraperitoneal; conditions: in vivo; outline: as §2

Structure (SMILES) | Activity
CNC(=O)OCc1c(COC(=O)NC)c(-c2ccc(C)cc2)n(C)c1C | Non-toxic
CNC(=O)OCc1c(COC(=O)NC)c(-c2ccc(Cl)cc2)n(C)c1C | Non-toxic
CNC(=O)OCc1c(COC(=O)NC)c(-c2ccccc2)n(C)c1C | Non-toxic
CNC(=O)OCc1c(COC(=O)NC)c(-c2ccc(Cl)c(Cl)c2)n(C)c1C | Non-toxic

tested on: Mus musculus; assay: Toxicity in mouse P388 cells allografted CD2F1 mouse assessed as mouse survival at 12.5 mg/kg, ip of total 9 doses starting 24 hrs post tumor inoculation measured on day 5 of inoculation relative to control; type: organism-based; design: dose 12.5 mg/kg, route intraperitoneal; conditions: in vivo; outline: as §2

Structure (SMILES) | Activity
CNC(=O)OCc1c(COC(=O)NC)c(-c2ccc(C)cc2)n(C)c1C | Non-toxic
CNC(=O)OCc1c(COC(=O)NC)c(-c2ccc(Cl)cc2)n(C)c1C | Non-toxic
CNC(=O)OCc1c(COC(=O)NC)c(-c2ccccc2)n(C)c1C | Non-toxic
CNC(=O)OCc1c(COC(=O)NC)c(-c2ccc(N)cc2)n(C)c1C | Non-toxic
CNC(=O)OCc1c(COC(=O)NC)c(-c2ccc(Cl)c(Cl)c2)n(C)c1C | Non-toxic

tested on: Mus musculus; assay: Toxicity in mouse P388 cells allografted CD2F1 mouse assessed as mouse survival at 6.25 mg/kg, ip of total 9 doses starting 24 hrs post tumor inoculation measured on day 5 of inoculation relative to control; type: organism-based; design: dose 6.25 mg/kg, route intraperitoneal; conditions: in vivo; outline: as §2

Structure (SMILES) | Activity
CNC(=O)OCc1c(COC(=O)NC)c(-c2ccc(C)cc2)n(C)c1C | Non-toxic
CNC(=O)OCc1c(COC(=O)NC)c(-c2ccc(Cl)cc2)n(C)c1C | Non-toxic
CNC(=O)OCc1c(COC(=O)NC)c(-c2ccccc2)n(C)c1C | Non-toxic
CNC(=O)OCc1c(COC(=O)NC)c(-c2ccc(N)cc2)n(C)c1C | Non-toxic
CNC(=O)OCc1c(COC(=O)NC)c(-c2ccc(Cl)c(Cl)c2)n(C)c1C | Non-toxic

tested on: P388; assay: Antitumor activity against mouse P388 cells allografted in CD2F1 mouse assessed as increase in mouse survival at 100 mg/kg, ip of total 9 doses starting 24 hrs post tumor inoculation measured on day 5 of inoculation relative to control; type: functional; conditions: route intraperitoneal
Outline: (§3)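 Male CD2F1 mice inoculated ip with 6×10^6 P388 leukemia cells. Dosing was ip as a suspension in distilled water–Tween 80, nine daily doses starting 24 h after inoculation. Activity was read as median survival time of treated vs control mice (% T/C); % T/C ≥ 120 was considered significant. Groups were 6 mice.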

Structure (SMILES) | T/C
CNC(=O)OCc1c(COC(=O)NC)c(-c2ccccc2)n(C)c1C | <70%
CNC(=O)OCc1c(COC(=O)NC)c(-c2ccc(N)cc2)n(C)c1C | 135%

tested on: P388; assay: Antitumor activity against mouse P388 cells allografted in CD2F1 mouse assessed as increase in mouse survival at 50 mg/kg, ip of total 9 doses starting 24 hrs post tumor inoculation measured on day 5 of inoculation relative to control; type: functional; conditions: route intraperitoneal; outline: as §3

Structure (SMILES) | T/C
CNC(=O)OCc1c(COC(=O)NC)c(-c2ccc(Cl)cc2)n(C)c1C | 165%
CNC(=O)OCc1c(COC(=O)NC)c(-c2ccccc2)n(C)c1C | 90%
CNC(=O)OCc1c(COC(=O)NC)c(-c2ccc(N)cc2)n(C)c1C | 119%
CNC(=O)OCc1c(COC(=O)NC)c(-c2ccc(Cl)c(Cl)c2)n(C)c1C | 163%

tested on: P388; assay: Antitumor activity against mouse P388 cells allografted in CD2F1 mouse assessed as increase in mouse survival at 25 mg/kg, ip of total 9 doses starting 24 hrs post tumor inoculation measured on day 5 of inoculation relative to control; type: functional; conditions: route intraperitoneal; outline: as §3

Structure (SMILES) | T/C
CNC(=O)OCc1c(COC(=O)NC)c(-c2ccc(C)cc2)n(C)c1C | 144%
CNC(=O)OCc1c(COC(=O)NC)c(-c2ccc(Cl)cc2)n(C)c1C | 153%
CNC(=O)OCc1c(COC(=O)NC)c(-c2ccccc2)n(C)c1C | 145%
CNC(=O)OCc1c(COC(=O)NC)c(-c2ccc(N)cc2)n(C)c1C | 100%
CNC(=O)OCc1c(COC(=O)NC)c(-c2ccc(Cl)c(Cl)c2)n(C)c1C | 148%

tested on: P388; assay: Antitumor activity against mouse P388 cells allografted in CD2F1 mouse assessed as increase in mouse survival at 12.5 mg/kg, ip of total 9 doses starting 24 hrs post tumor inoculation measured on day 5 of inoculation relative to control; type: functional; conditions: route intraperitoneal; outline: as §3

Structure (SMILES) | T/C
CNC(=O)OCc1c(COC(=O)NC)c(-c2ccc(C)cc2)n(C)c1C | 144%
CNC(=O)OCc1c(COC(=O)NC)c(-c2ccc(Cl)cc2)n(C)c1C | 155%
CNC(=O)OCc1c(COC(=O)NC)c(-c2ccccc2)n(C)c1C | 130%
CNC(=O)OCc1c(COC(=O)NC)c(-c2ccc(N)cc2)n(C)c1C | 98%
CNC(=O)OCc1c(COC(=O)NC)c(-c2ccc(Cl)c(Cl)c2)n(C)c1C | 145%

tested on: P388; assay: Antitumor activity against mouse P388 cells allografted in CD2F1 mouse assessed as increase in mouse survival at 6.25 mg/kg, ip of total 9 doses starting 24 hrs post tumor inoculation measured on day 5 of inoculation relative to control; type: functional; conditions: route intraperitoneal; outline: as §3

Structure (SMILES) | T/C
CNC(=O)OCc1c(COC(=O)NC)c(-c2ccc(C)cc2)n(C)c1C | 138%
CNC(=O)OCc1c(COC(=O)NC)c(-c2ccc(Cl)cc2)n(C)c1C | 155%
CNC(=O)OCc1c(COC(=O)NC)c(-c2ccccc2)n(C)c1C | 135%
CNC(=O)OCc1c(COC(=O)NC)c(-c2ccc(N)cc2)n(C)c1C | 92%
CNC(=O)OCc1c(COC(=O)NC)c(-c2ccc(Cl)c(Cl)c2)n(C)c1C | 145%
